25 compounds from ChEMBL document CHEMBL1150379, “Synthesis and antiproliferative activity of imidazole and imidazoline analogs for melanoma” (Bioorg Med Chem Lett, 2008) can be followed below.

A short description of assay [1]: Antiproliferative activity against mouse B16-F1 cells after 48 hrs by SRB assay. Format: functional, cell-based. Particulars: B16-F1, 48 h. The procedure, abridged:
(§1)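 Cells seeded in round-bottom 96-well plates and exposed to a wide range of concentrations for 48 h. Fixed with 10% trichloroacetic acid, washed five times with water, air-dried overnight, then stained with sulforhodamine B. Total protein read at 560 nm. IC50 is the concentration inhibiting growth by 50% relative to DMSO-treated controls, obtained by nonlinear regression.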

In the next assay the test system is A-375. Put plainly: Antiproliferative activity against human A375 cells after 48 hrs by SRB assay. Format: functional, cell-based. To be noted: A-375, 48 h. The procedure, abridged:
as §1

Assay [2] in a line: Antiproliferative activity against fibroblast cells after 48 hrs by SRB assay. Format: cell-based. The procedure, abridged: as §1

Take `CCCCCCCCCCCCCCNC(=O)[C@@H]1CNC(c2ccccc2)=N1`: the values for the IC50 (in assay [1]; in the assay with A-375; in assay [2]) were 7.2 µM, 7.1 µM and 17.3 µM, respectively.

`CCCCCCCCCCCCCCCCCCNC(=O)c1c[nH]c(-c2ccccc2)n1`: the results for the IC50 (in assay [1]; with A-375; in assay [2]) were over 30 µM, 20.7 µM and 47.4 µM, respectively.

With `CCCCCCCCC/C=C/CCCCCCCNC(=O)c1c[nH]c(-c2ccccc2)n1`, the IC50 was 31.6 µM in assay [1], 16.1 µM with A-375 and 23.9 µM in assay [2].

Take `COc1cc(C2=N[C@H](C(=O)N(C)OC)CN2)cc(OC)c1OC`: the IC50 (in assay [1]; with A-375; in assay [2]) was over 20 µM in each case.

For the compound `CCCCCCCCCCCCNC(=O)c1c[nH]c(-c2ccccc2)n1`, the IC50 in assay [1] is 30 µM; in the assay on A-375, over 30 µM.

On to `CCCCCCCCCCCCCCCCNC(=O)[C@@H]1CNC(c2cc(OC)c(OC)c(OC)c2)=N1`, for which the IC50 is 3.8 µM in assay [1], 4.1 µM in the assay with A-375 and 13.3 µM in assay [2].

Consider `O=C(Nc1ccc(Br)cc1)c1c[nH]c(-c2ccccc2)n1`, for which the IC50 (in assay [1]; in the assay with A-375) was over 30 µM throughout.

Consider `CCCCCCCCCCCCCCCCNC(=O)[C@@H]1CNC(c2ccccc2)=N1`, for which the IC50 is 5.7 µM in assay [1], 10.5 µM in the assay on A-375 and 59.6 µM in assay [2].

On to `CCCCCCCCCCCCCCCCNC(=O)[C@@H]1CNC(c2ccc(NC(C)=O)cc2)=N1`, for which the IC50 in assay [1] was 2.4 µM; in the assay with A-375 it was 4.6 µM; in assay [2] it was 14.8 µM.

As for `CCCCCCCCCCCCCCCCNC(=O)[C@@H]1CNC(Cc2cc(OC)c(OC)c(OC)c2)=N1`, the results for the IC50 (in assay [1]; in the assay with A-375; in assay [2]) were 4 µM, 3.9 µM and 15.8 µM, respectively.

In the case of `CCCCCCCCCCCCCCCCNC(=O)[C@@H]1CSC(Cc2ccc(NC(C)=O)cc2)N1` (stereo partly specified), the figures for the IC50 (in assay [1]; with A-375; in assay [2]) were 171 µM, 191 µM and over 100 µM, respectively.

Regarding `CC(=O)Nc1ccc(CC2N[C@H](C(=O)Nc3ccc4c(c3)Cc3ccccc3-4)CS2)cc1` (stereo partly specified), the values for the IC50 (in assay [1]; in the assay with A-375; in assay [2]) were 4 µM, 6.1 µM and 15.3 µM, respectively.

Regarding `CCCCCCCCCCCCCCCCNC(=O)[C@H]1CC[C@@H](c2ccccc2)N1`, the IC50 was 11.5 µM in assay [1], 13.7 µM in the assay on A-375 and 46.6 µM in assay [2].

With `CCCCCCCCCCCCCCCCNC(=O)[C@@H]1CSC(Cc2ccccc2)N1` (stereo partly specified), the IC50 in assay [1] stood at 6.5 µM; in the assay with A-375 it was 8.1 µM; in assay [2], 15.3 µM.

With `CCCCCCCCCCCCCCCCCCNC(=O)[C@@H]1CNC(c2ccccc2)=N1`, the IC50 in assay [1] was 50.5 µM; with A-375 it was 54.3 µM; in assay [2] it was 111 µM.

Turning to `CCCCCCCCC/C=C/CCCCCCCNC(=O)[C@@H]1CNC(c2ccccc2)=N1`, the IC50 turned out to be 12 µM in assay [1], 8.3 µM with A-375 and 24.6 µM in assay [2].

Regarding `CCCCCCCCC/C=C/CCCCCCCNC(=O)[C@@H]1CSC(Cc2ccccc2)N1` (stereo partly specified), the IC50 is 11.6 µM in assay [1], 10.3 µM in the assay on A-375 and 15.5 µM in assay [2].

Consider `O=C(Nc1ccc2c(c1)Cc1ccccc1-2)[C@@H]1CSC(Cc2ccccc2)N1` (stereo partly specified), for which the IC50 in assay [1] is 118 µM; in the assay on A-375, 174 µM; in assay [2], over 100 µM.

Consider `CCCCCCCCCCCCCCNC(=O)c1c[nH]c(-c2ccccc2)n1`, for which the IC50 was determined as 38.2 µM in assay [1], 18.7 µM in the assay with A-375 and 42.7 µM in assay [2].

With `CCCCCCCCCCCCCCCCNC(=O)c1c[nH]c(-c2ccccc2)n1`, the 50% inhibitory concentration (IC50) in assay [1] came out at 39.7 µM; with A-375, 16.5 µM; in assay [2], 27.9 µM.

With `CCCCCCCCCCNC(=O)c1c[nH]c(-c2ccccc2)n1`, the IC50 (in assay [1]; in the assay on A-375) was over 30 µM throughout.

Consider `CCCCCCCCCCCCCCCCNC(=O)[C@@H]1CSC(C(C)c2ccccc2)N1` (stereo partly specified), for which the IC50 stood at 12.2 µM in assay [1], 13.1 µM in the assay with A-375 and 55.7 µM in assay [2].

As for `CCCCCCCCC/C=C/CCCCCCCNC(=O)[C@@H]1CSC(C(C)c2ccccc2)N1` (stereo partly specified), the results for the IC50 (in assay [1]; in the assay on A-375; in assay [2]) were 16.5 µM, 21.2 µM and 237 µM, respectively.

As to `CN(C)/N=N/c1[nH]cnc1C(N)=O` [DACARBAZINE], the IC50 (in assay [1]; with A-375) was over 100 µM in each case.

As for `CNC(=O)c1cc(Oc2ccc(NC(=O)Nc3ccc(Cl)c(C(F)(F)F)c3)cc2)ccn1` [SORAFENIB], the IC50 in assay [1] came to 4.9 µM; in the assay with A-375, 5.4 µM; in assay [2] it was 15.1 µM.
